# Measurements taken from ChEMBL document CHEMBL4825676, “Design and biological evaluation of cinnamic and phenylpropionic amide derivatives as novel dual inhibitors of HIV-1 protease and reverse transcriptase” (Eur J Med Chem, 2021).
# Tests used:
# [1] = target: Human immunodeficiency virus type 1 protease (Human immunodeficiency virus 1, UniProt Q72874); assay: Inhibition of wild type HIV1 protease expressed in Escherichia coli using Arg-Glu (EDANS)-Ser-Gln-Asn-Tyr-Pro-Ile-Val-Gln-Lys(DABCYL)-Arg as substrate preincubated for 20 to 30 mins followed by substrate addition and measured for 10 mins by FRET assay
# In short: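 Recombinant HIV-1 PR was expressed in E. coli and purified. It was mixed with inhibitor (DMSO stock) for 20–30 min at room temperature before addition of the EDANS/DABCYL-labelled peptide. Buffer: 0.1 M sodium acetate, 1 M NaCl, 1 mM EDTA, 1 mM DTT, 2% DMSO, 1 mg/mL BSA, pH 4.7. Triplicate; mean of three independent experiments.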
# [2] = target: Human immunodeficiency virus type 1 reverse transcriptase (Human immunodeficiency virus 1, UniProt Q72547); assay: Inhibition of wild type HIV-1 NL4-3 reverse transcriptase using random mRNA as template and GADPH as primer measured at 42 degreeC for 5 mins, 95 degreeC for 10sec and 60 degreeC for 60 sec by qRT-PCR analysis
# [3] = system: Human immunodeficiency virus 1; assay: Antiviral activity against HIV1 NL4-3 VSV-G pseudotyped virus infected in human SUP-T1 cells assessed as inhibition of early stage viral production at 10 uM measured after 48 hrs by luciferase assay relative to control; assay type: functional; settings: Human immunodeficiency virus 1, NL4-3, SUP-T1
# In short: (§1)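 Early-stage assay: SupT1 cells (1 × 10⁵/mL) were infected with VSV-G-pseudotyped HIV-1(NL4-3), and compounds were added afterward, with final DMSO held at 1% (v/v). After 48 h the cells were lysed and firefly luciferase activity was measured. Quintuplicate; inhibition at one fixed concentration and EC50.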
# [4] = system: Human immunodeficiency virus 1; assay: Antiviral activity against HIV1 NL4-3 VSV-G pseudotyped virus infected in human SUP-T1 cells assessed as inhibition of early stage viral production measured after 48 hrs by luciferase assay; assay type: functional, organism-based; settings: Human immunodeficiency virus 1, NL4-3, SUP-T1, 48 h; in short: as §1
# [5] = system: Human immunodeficiency virus 1; assay: (§2) Antiviral activity against HIV1 NL4-3 Env-deficient VSV-G pseudotyped virus infected in human SUP-T1 cells assessed as inhibition of late stage viral production when host cells were infected with compound pretreated viral particles measured after 48 hrs by luciferase assay; assay type: functional, organism-based; settings: Human immunodeficiency virus 1, NL4-3, SUP-T1
# In short: (§3)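 Late-stage assay: VSV-G pseudotyped HIV-1 was made by co-transfecting 293T cells with pNL4-3-E⁻R⁻ (or DRV-resistant variants) plus pHCMV-G. Inhibitors in DMSO were added to the medium 5 h post-transfection. After 48 h at 37 °C, supernatant virus infected SupT1 cells for 48 h, and luciferase was read in the newly infected cells. Quintuplicate; inhibition at one fixed concentration and EC50.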
# [6] = system: Human immunodeficiency virus 1; assay: as §2, with “particles at 10 uM” for “particles”, “assay relative to control” for “assay”; assay type: functional; settings: Human immunodeficiency virus 1, NL4-3, SUP-T1; in short: as §3
# [7] = Ratio of antiviral activity against HIV1 NL4-3 Env-deficient VSV-G pseudotyped virus infected in human SUP-T1 cells assessed as inhibition of late stage viral production when host cells were infected with compound pretreated viral particles to antiviral activity against HIV1 NL4-3 VSV-G pseudotyped virus infected in human SUP-T1 cells assessed as inhibition of early stage viral production; assay type: functional, Human immunodeficiency virus 1
# In short: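 Ratio taken from single-round VSV-G pseudotyped HIV-1(NL4-3) luciferase assays in SupT1 cells (quintuplicate). It is late-stage inhibition (compound given to producer 293T cells after transfection) divided by early-stage inhibition (compound added after SupT1 infection), or the reverse.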
Compound,IC50 [1] [nM],IC50 [2] [nM],further results
COc1ccc(S(=O)(=O)N(CC(C)C)C[C@@H](O)[C@H](Cc2ccccc2)NC(=O)/C=C/c2cc(OC)c(O)c(OC)c2)cc1,13.1,125,
CSc1ccc(S(=O)(=O)N(CC(C)C)C[C@@H](O)[C@H](Cc2ccccc2)NC(=O)CCc2ccc(O)c(O)c2)cc1,2.02,0.43,inhibition at 10 µM [3]: 68%; EC50 [4]: 8320 nM; EC50 [5]: 2310 nM; inhibition at 10 µM [6]: 97%; Ratio [7]: 1.43
COc1ccc(S(=O)(=O)N(C[C@@H](O)[C@H](Cc2ccccc2)NC(=O)/C=C/c2cc(OC)c(O)c(OC)c2)C2CC2)cc1,294,33.5,
COc1ccc(S(=O)(=O)N(CC(C)C)C[C@@H](O)[C@H](Cc2ccccc2)NC(=O)/C=C/c2ccc(O)c(O)c2)cn1,2.86,35.5,
COc1cc(/C=C/C(=O)N[C@@H](Cc2ccccc2)[C@H](O)CN(CC(C)C)S(=O)(=O)c2ccc(SC)cc2)cc(OC)c1O,65.1,51.5,
COc1ccc(S(=O)(=O)N(CC(C)C)C[C@@H](O)[C@H](Cc2ccccc2)NC(=O)CCc2ccc(O)c(OC)c2)cn1,0.16,241,
COc1ccc(S(=O)(=O)N(C[C@@H](O)[C@H](Cc2ccccc2)NC(=O)/C=C/c2ccc(O)c(O)c2)C(C)C)cc1,54,53.5,
CCCN(C[C@@H](O)[C@H](Cc1ccccc1)NC(=O)/C=C/c1ccc(O)c(O)c1)S(=O)(=O)c1ccc(OC)cc1,2.55,53.5,
COc1ccc(S(=O)(=O)N(CC(C)C)C[C@@H](O)[C@H](Cc2ccccc2)NC(=O)CCc2ccc(O)c(O)c2)cc1,0.39,3.5,
COc1cc(CCC(=O)N[C@@H](Cc2ccccc2)[C@H](O)CN(CC(C)C)S(=O)(=O)c2ccc(N)cc2)c(OC)cc1O,68.9,113,
CCCN(C[C@@H](O)[C@H](Cc1ccccc1)NC(=O)CCc1ccc(O)c(O)c1)S(=O)(=O)c1ccc(OC)cc1,0.54,7.5,
CC(C)CN(C[C@@H](O)[C@H](Cc1ccccc1)NC(=O)O[C@H]1CO[C@H]2OCC[C@H]21)S(=O)(=O)c1ccc(N)cc1,,,inhibition at 10 µM [3]: 2%; inhibition at 10 µM [6]: 99%
COc1ccc(S(=O)(=O)N(C[C@@H](O)[C@H](Cc2ccccc2)NC(=O)/C=C/c2ccc(O)c(OC)c2)C(C)C)cc1,98.8,87.5,
COc1ccc(S(=O)(=O)N(C[C@@H](O)[C@H](Cc2ccccc2)NC(=O)CCc2ccc(O)c(O)c2)C(C)C)cc1,1.47,20.5,
COc1ccc(S(=O)(=O)N(CC(C)C)C[C@@H](O)[C@H](Cc2ccccc2)NC(=O)CCc2cc(OC)c(O)cc2OC)cn1,42.2,2.97,
CSc1ccc(S(=O)(=O)N(CC(C)C)C[C@@H](O)[C@H](Cc2ccccc2)NC(=O)/C=C/c2ccc(O)c(O)c2)cc1,16.2,21.5,
COc1ccc(S(=O)(=O)N(C[C@@H](O)[C@H](Cc2ccccc2)NC(=O)/C=C/c2ccc(O)c(O)c2)C2CC2)cc1,19.5,31.5,
COc1cc(CCC(=O)N[C@@H](Cc2ccccc2)[C@H](O)CN(CC(C)C)S(=O)(=O)c2ccc(N)cc2)ccc1O,0.58,31.5,
COc1cc(/C=C/C(=O)N[C@@H](Cc2ccccc2)[C@H](O)CN(CC(C)C)S(=O)(=O)c2ccc(N)cc2)ccc1O,3.09,43.5,
COc1ccc(S(=O)(=O)N(CC(C)C)C[C@@H](O)[C@H](Cc2ccccc2)NC(=O)/C=C/c2ccc(O)c(OC)c2)cc1,2.93,146,
COc1ccc(S(=O)(=O)N(C[C@@H](O)[C@H](Cc2ccccc2)NC(=O)CCc2cc(OC)c(O)cc2OC)C2CC2)cc1,161,9,
CC(C)CN(C[C@@H](O)[C@H](Cc1ccccc1)NC(=O)/C=C/c1ccc(O)c(O)c1)S(=O)(=O)c1ccc(N)cc1,0.2,7.5,

Compound,IC50 [1] [nM],IC50 [2] [nM],further results
COc1cc(CCC(=O)N[C@@H](Cc2ccccc2)[C@H](O)CN(CC(C)C)S(=O)(=O)c2ccc(SC)cc2)c(OC)cc1O,89.8,60.7,
COc1ccc(S(=O)(=O)N(CC(C)C)C[C@@H](O)[C@H](Cc2ccccc2)NC(=O)/C=C/c2ccc(O)c(O)c2)cc1,0.16,40.8,
O=C1Nc2ccc(Cl)cc2[C@@](C#CC2CC2)(C(F)(F)F)O1 [EFAVIRENZ],,,inhibition at 10 µM [3]: 85%; inhibition at 10 µM [6]: 15%
COc1cc(CCC(=O)N[C@@H](Cc2ccccc2)[C@H](O)CN(CC(C)C)S(=O)(=O)c2ccc(SC)cc2)ccc1O,7.73,3.5,
COc1cc(/C=C/C(=O)N[C@@H](Cc2ccccc2)[C@H](O)CN(CC(C)C)S(=O)(=O)c2ccc(SC)cc2)ccc1O,15.8,99.5,
COc1ccc(S(=O)(=O)N(C[C@@H](O)[C@H](Cc2ccccc2)NC(=O)CCc2ccc(O)c(OC)c2)C(C)C)cc1,9.56,40.5,
COc1cc(/C=C/C(=O)N[C@@H](Cc2ccccc2)[C@H](O)CN(CC(C)C)S(=O)(=O)c2ccc(N)cc2)cc(OC)c1O,144,1.5,inhibition at 10 µM [3]: 14%; EC50 [4]: 68000 nM; EC50 [5]: 37400 nM; inhibition at 10 µM [6]: 30%; Ratio [7]: 2.14
COc1ccc(S(=O)(=O)N(C[C@@H](O)[C@H](Cc2ccccc2)NC(=O)CCc2ccc(O)c(OC)c2)C2CC2)cc1,32.5,285,
CCCN(C[C@@H](O)[C@H](Cc1ccccc1)NC(=O)CCc1cc(OC)c(O)cc1OC)S(=O)(=O)c1ccc(OC)cc1,86.4,6.5,
CCCN(C[C@@H](O)[C@H](Cc1ccccc1)NC(=O)CCc1ccc(O)c(OC)c1)S(=O)(=O)c1ccc(OC)cc1,1.7,234,
COc1ccc(S(=O)(=O)N(C[C@@H](O)[C@H](Cc2ccccc2)NC(=O)CCc2ccc(O)c(O)c2)C2CC2)cc1,4.04,45.5,
COc1ccc(S(=O)(=O)N(CC(C)C)C[C@@H](O)[C@H](Cc2ccccc2)NC(=O)CCc2cc(OC)c(O)cc2OC)cc1,104,73,
COc1ccc(S(=O)(=O)N(CC(C)C)C[C@@H](O)[C@H](Cc2ccccc2)NC(=O)CCc2ccc(O)c(OC)c2)cc1,1.1,206,
CCCN(C[C@@H](O)[C@H](Cc1ccccc1)NC(=O)/C=C/c1cc(OC)c(O)c(OC)c1)S(=O)(=O)c1ccc(OC)cc1,36.7,90.5,
COc1ccc(S(=O)(=O)N(CC(C)C)C[C@@H](O)[C@H](Cc2ccccc2)NC(=O)/C=C/c2ccc(O)c(OC)c2)cn1,2.42,124,
COc1ccc(S(=O)(=O)N(CC(C)C)C[C@@H](O)[C@H](Cc2ccccc2)NC(=O)/C=C/c2cc(OC)c(O)c(OC)c2)cn1,69.5,11.5,
CCCN(C[C@@H](O)[C@H](Cc1ccccc1)NC(=O)/C=C/c1ccc(O)c(OC)c1)S(=O)(=O)c1ccc(OC)cc1,24.1,106,
COc1ccc(S(=O)(=O)N(CC(C)C)C[C@@H](O)[C@H](Cc2ccccc2)NC(=O)CCc2ccc(O)c(O)c2)cn1,0.081,2.5,
COc1ccc(S(=O)(=O)N(C[C@@H](O)[C@H](Cc2ccccc2)NC(=O)CCc2cc(OC)c(O)cc2OC)C(C)C)cc1,70.1,299,
COc1ccc(S(=O)(=O)N(C[C@@H](O)[C@H](Cc2ccccc2)NC(=O)/C=C/c2ccc(O)c(OC)c2)C2CC2)cc1,97.6,43.5,
CC(C)CN(C[C@@H](O)[C@H](Cc1ccccc1)NC(=O)CCc1ccc(O)c(O)c1)S(=O)(=O)c1ccc(N)cc1,0.56,9.5,
COc1ccc(S(=O)(=O)N(C[C@@H](O)[C@H](Cc2ccccc2)NC(=O)/C=C/c2cc(OC)c(O)c(OC)c2)C(C)C)cc1,527,199,
